The values below come from ChEMBL document CHEMBL5316274 (J Med Chem, 2023).

Active and inactive are the calls of the source. The rule behind the calls is not given here.

For assay [1], the target named is T1, Mu-type opioid receptor (Mus musculus, UniProt P42866). Description: Binding affinity to mouse mu opioid receptor expressed in CHO cell membrane assessed as [35S]GTPgammaS binding incubated for 1.5 hrs by liquid scintillation counter analysis. The format is cell membranes. In a few lines: (§1)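 MOR [35S]GTPγS functional assay in MOR-CHO membranes (Bmax about 2.5–4 pmol/mg). Efficacy is expressed as % of the maximal stimulation by full agonist DAMGO.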
Background: GTPγS resists hydrolysis and so accumulates on activated G proteins.

The species entered for assay [2] is Mus musculus. The assay is described as follows: Selectivity ratio, ratio of Ki for binding affinity to mouse kappa opioid receptor expressed in CHO cell membrane to Ki for binding affinity to mouse mu opioid receptor expressed in CHO cell membrane.
Assay [3] addresses Mu-type opioid receptor (Mus musculus) (UniProt P42866). Description: Binding affinity to mouse mu opioid receptor expressed in CHO cell membrane assessed as stimulation of [35S]-GTPgammaS binding by measuring maximal efficacy incubated for 1.5 hrs by scintillation spectroscopy analysis relative DAMGO. The format is cell membranes. In a few lines:
as §1

Assay [4] has as its target T1, Mu-type opioid receptor. Description: Binding affinity to mouse mu opioid receptor expressed in CHO cell membrane assessed as inhibition constant incubated for 1.5 hrs by competitive radioligand binding assay. Type of assay: cell membranes.
For assay [5], the target named is Kappa-type opioid receptor (Mus musculus, UniProt P33534). Description: Binding affinity to mouse kappa opioid receptor expressed in CHO cell membrane assessed as inhibition constant incubated for 1.5 hrs by competitive radioligand binding assay. Type of assay: cell membranes.
Assay [6] has as its system Mus musculus. The assay is described as follows: Antinociceptive activity in Swiss Webster mouse assessed as inhibition of morphine induced latency to tail withdrawal at 10 mg/kg, sc preincubated for 5 mins followed by morphine addition and measured after 20 mins by warm water tail immersion assay. The format is functional, organism-based. The following applies: time 25.0 min. In a few lines:
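Male Swiss-Webster mice (n = 5). Compound is given s.c. at time 0 (10 mg/kg in the single-dose screen, a dose range for AD50), and morphine 10 mg/kg follows 5 min later. Tail flick is tested in 56 ± 0.1 °C water 20 min after morphine and scored as % MPE. Saline and morphine alone are the controls.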

Assay [7] can be described thus: Selectivity ratio, ratio of Ki for binding affinity to human delta opioid receptor expressed in CHO cell membrane to Ki for binding affinity to mouse mu opioid receptor expressed in CHO cell membrane.

With `O=C(N[C@H]1CC[C@@]2(O)[C@H]3Cc4ccc(O)c5c4[C@@]2(CCN3CC2CC2)[C@H]1O5)c1cccc2c(-c3ccccc3)c[nH]c12`, the EC50 in assay [1] was 1.85 nM. Besides, the Ratio Ki amounted to 5.7 in assay [2] and 6.3 in assay [7]. Besides, the Emax in assay [3] was determined as 5.57%. The values for the Ki in assay [4] and in assay [5] were 2.37 nM and 13.4 nM, respectively. Besides, the result in assay [6] was inactive.
With `Cc1c[nH]c2c(C(=O)N[C@H]3CC[C@@]4(O)[C@H]5Cc6ccc(O)c7c6[C@@]4(CCN5CC4CC4)[C@H]3O7)cccc12`, the concentration giving a half-maximal response (EC50) in assay [1] came out at 2.68 nM. Also, the Ratio Ki in assay [2] came out at 6.1; in assay [7] it was 20.1. In addition, the Emax in assay [3] turned out to be 15.7%. Also, the Ki in assay [4] stood at 0.69 nM; in assay [5] it was 4.2 nM. Further, in assay [6], the outcome was Active.
Turning to `CC(=O)Nc1c[nH]c2c(C(=O)N[C@@H]3CC[C@@]4(O)[C@H]5Cc6ccc(O)c7c6[C@@]4(CCN5CC4CC4)[C@H]3O7)cccc12`, the EC50 in assay [1] came to 0.88 nM. Further, the Ratio Ki in assay [2] is 24.4; in assay [7], 116. The Emax in assay [3] was found to be 8.84%. Moreover, the figures for the Ki in assay [4] and in assay [5] were 0.27 nM and 6.52 nM, respectively. Further, the outcome in assay [6] was inactive.
`N#Cc1cc2cccc(C(=O)N[C@H]3CC[C@@]4(O)[C@H]5Cc6ccc(O)c7c6[C@@]4(CCN5CC4CC4)[C@H]3O7)c2[nH]1`: the EC50 in assay [1] was 3.58 nM. The Ratio Ki in assay [2] came out at 8.2. Besides, the Emax in assay [3] is 14.4%. The inhibitory constant (Ki) in assay [4] turned out to be 0.87 nM; in assay [5], 7.1 nM. Besides, the result in assay [6] was inactive.
For `O=C(N[C@H]1CC[C@@]2(O)[C@H]3Cc4ccc(O)c5c4[C@@]2(CCN3CC2CC2)[C@H]1O5)c1cccc2cc(Cl)[nH]c12`, the EC50 in assay [1] worked out at 1.82 nM. Further, the Ratio Ki in assay [2] worked out at 4.2; in assay [7], 2.8. Moreover, the maximal effect (Emax) in assay [3] is 14.8%. The values for the inhibition constant (Ki) in assay [4] and in assay [5] were 0.65 nM and 2.73 nM, respectively.
Consider `O=C(N[C@H]1CC[C@@]2(O)[C@H]3Cc4ccc(O)c5c4[C@@]2(CCN3CC2CC2)[C@H]1O5)c1cccc2c(Br)c[nH]c12`, for which the EC50 in assay [1] came to 2.46 nM. For the same compound, the figures for the Ratio Ki in assay [2] and in assay [7] were 5.7 and 20.6, respectively. Further, the Emax in assay [3] came to 14.9%. The figures for the Ki in assay [4] and in assay [5] were 0.93 nM and 5.28 nM, respectively. Also, the outcome in assay [6] was inactive.
For the compound `O=C(N[C@@H]1CC[C@@]2(O)[C@H]3Cc4ccc(O)c5c4[C@@]2(CCN3CC2CC2)[C@H]1O5)c1cccc2c(C3CCCCC3)c[nH]c12`, in assay [1], the concentration giving a half-maximal response (EC50) stood at 20.8 nM. Besides, the figures for the Ratio Ki in assay [2] and in assay [7] were 7.5 and 11.5, respectively. For the same compound, in assay [3], the Emax is 6.23%. Moreover, the Ki in assay [4] was determined as 5.57 nM; in assay [5], 41.7 nM. Also, the outcome in assay [6] was inactive.
Consider `O=C(N[C@H]1CC[C@@]2(O)[C@H]3Cc4ccc(O)c5c4[C@@]2(CCN3CC2CC2)[C@H]1O5)c1cccc2c([N+](=O)[O-])c[nH]c12`, for which, in assay [1], the EC50 turned out to be 2.32 nM. The Emax in assay [3] came out at 11.3%. In addition, the Ki worked out at 1.07 nM in assay [4] and 9.84 nM in assay [5]. The outcome in assay [6] was inactive.
Consider `O=C(N[C@@H]1CC[C@@]2(O)[C@H]3Cc4ccc(O)c5c4[C@@]2(CCN3CC2CC2)[C@H]1O5)c1cccc2c(C3CCCC3)c[nH]c12`, for which the Ratio Ki was 7.5 in assay [2] and 6.8 in assay [7]. The Emax in assay [3] is 21.3%. Besides, the Ki in assay [4] came out at 1.45 nM; in assay [5], 10.8 nM. For the same compound, in assay [6], the outcome was inactive.
In the case of `CC(C)c1c[nH]c2c(C(=O)N[C@@H]3CC[C@@]4(O)[C@H]5Cc6ccc(O)c7c6[C@@]4(CCN5CC4CC4)[C@H]3O7)cccc12`, in assay [1], the EC50 amounted to 1.73 nM. Further, the Ratio Ki in assay [2] came to 1.1; in assay [7], 22.2. Moreover, the maximum response (Emax) in assay [3] was found to be 36.2%. Further, the figures for the Ki in assay [4] and in assay [5] were 0.89 nM and 0.98 nM, respectively. The result in assay [6] was inactive.
On to `O=C(N[C@H]1CC[C@@]2(O)[C@H]3Cc4ccc(O)c5c4[C@@]2(CCN3CC2CC2)[C@H]1O5)c1cccc2cc(Br)[nH]c12`, for which the Ratio Ki is 3.1 in assay [2] and 14 in assay [7]. Moreover, the Emax in assay [3] was 13.3%. Also, the Ki in assay [4] came to 0.48 nM; in assay [5] it was 1.5 nM. The outcome in assay [6] was Active.
With `CC(=O)c1c[nH]c2c(C(=O)N[C@H]3CC[C@@]4(O)[C@H]5Cc6ccc(O)c7c6[C@@]4(CCN5CC4CC4)[C@H]3O7)cccc12`, the concentration for a half-maximal effect (EC50) in assay [1] stood at 5.21 nM. The Ratio Ki in assay [2] is 14.9; in assay [7] it was 25.4. The Emax in assay [3] was found to be 9.81%. Further, in assay [4], the Ki amounted to 0.43 nM. In addition, the outcome in assay [6] was inactive.
Regarding `N#Cc1c[nH]c2c(C(=O)N[C@H]3CC[C@@]4(O)[C@H]5Cc6ccc(O)c7c6[C@@]4(CCN5CC4CC4)[C@H]3O7)cccc12`, the EC50 in assay [1] is 2.54 nM. Also, in assay [3], the Emax amounted to 11.4%. The figures for the Ki in assay [4] and in assay [5] were 0.87 nM and 5.46 nM, respectively. Also, the outcome in assay [6] was inactive. Besides, the Ratio Ki in assay [7] was determined as 14.
Take `O=C(N[C@@H]1CC[C@@]2(O)[C@H]3Cc4ccc(O)c5c4[C@@]2(CCN3CC2CC2)[C@H]1O5)c1cccc2c(Br)c[nH]c12`: in assay [1], the EC50 amounted to 1.05 nM. Also, the Ratio Ki in assay [2] was 1.6; in assay [7] it was 16.7. Besides, in assay [3] (filed as modulator), the Emax was 70.4%. Also, the figures for the Ki in assay [4] and in assay [5] were 0.7 nM and 1.08 nM, respectively.
Consider `N#Cc1cc2cccc(C(=O)N[C@@H]3CC[C@@]4(O)[C@H]5Cc6ccc(O)c7c6[C@@]4(CCN5CC4CC4)[C@H]3O7)c2[nH]1`, for which the EC50 in assay [1] was 3.78 nM. The Ratio Ki in assay [2] is 2.3; in assay [7], 16.5. In addition, the Emax in assay [3] came out at 21.3%. The Ki in assay [4] worked out at 0.73 nM; in assay [5], 1.66 nM.
For `O=C(N[C@@H]1CC[C@@]2(O)[C@H]3Cc4ccc(O)c5c4[C@@]2(CCN3CC2CC2)[C@H]1O5)c1cccc2cc(Cl)[nH]c12`, the EC50 in assay [1] came to 1.4 nM. The Ratio Ki turned out to be 2 in assay [2] and 3.8 in assay [7]. The Emax in assay [3] amounted to 38.5%. Also, the Ki in assay [4] came out at 0.63 nM; in assay [5], 1.28 nM.
For the compound `CC(=O)c1c[nH]c2c(C(=O)N[C@@H]3CC[C@@]4(O)[C@H]5Cc6ccc(O)c7c6[C@@]4(CCN5CC4CC4)[C@H]3O7)cccc12`, the EC50 in assay [1] stood at 204 nM. Further, the Emax in assay [3] came to 10.9%. Besides, the Ki in assay [4] is over 50 nM; in assay [5], 15.6 nM. Further, the result in assay [6] was inactive.
As to `O=C(N[C@H]1CC[C@@]2(O)[C@H]3Cc4ccc(O)c5c4[C@@]2(CCN3CC2CC2)[C@H]1O5)c1cccc2cc(-c3ccccc3)[nH]c12`, the EC50 in assay [1] was 2.07 nM. Further, the Ratio Ki in assay [2] was 2.6. Besides, the Emax in assay [3] worked out at 7.44%. For the same compound, the Ki in assay [4] came to 2.45 nM; in assay [5], 6.42 nM. Besides, the result in assay [6] was inactive.

As a reminder, the EC50 is the midpoint of the concentration-response curve. By Emax is commonly meant the maximal effect, on the per cent scale that the assay sets. In general, Ki refers to a measure of affinity in units of concentration, obtained from inhibition or displacement.
